Data from ChEMBL document CHEMBL5038600, “Discovery of M-1121 as an Orally Active Covalent Inhibitor of Menin-MLL Interaction Capable of Achieving Complete and Long-Lasting Tumor Regression” (J Med Chem, 2021).
Calls of active or inactive are those of the source. The rule behind the calls is not given here.

Key:
MV4-11 [1] = test: Anti-proliferative activity against human MV4-11 cells harboring MLL/AF4 fusion protein assessed as cell growth inhibition measured after 4 days by Cell Titre Glo Luminescent Cell viability assay; format: functional, cell-based; conditions: MV4-11, 96 h
Menin (Homo sapiens) [2] = target: T1, Menin (Homo sapiens) (UniProt O00255); test: Binding affinity to recombinant human menin protein assessed as covalent complex formation incubated for 10 mins by LC/MS analysis; parameters: concentration or dose not given beside the values
T1 sequence (whole entry): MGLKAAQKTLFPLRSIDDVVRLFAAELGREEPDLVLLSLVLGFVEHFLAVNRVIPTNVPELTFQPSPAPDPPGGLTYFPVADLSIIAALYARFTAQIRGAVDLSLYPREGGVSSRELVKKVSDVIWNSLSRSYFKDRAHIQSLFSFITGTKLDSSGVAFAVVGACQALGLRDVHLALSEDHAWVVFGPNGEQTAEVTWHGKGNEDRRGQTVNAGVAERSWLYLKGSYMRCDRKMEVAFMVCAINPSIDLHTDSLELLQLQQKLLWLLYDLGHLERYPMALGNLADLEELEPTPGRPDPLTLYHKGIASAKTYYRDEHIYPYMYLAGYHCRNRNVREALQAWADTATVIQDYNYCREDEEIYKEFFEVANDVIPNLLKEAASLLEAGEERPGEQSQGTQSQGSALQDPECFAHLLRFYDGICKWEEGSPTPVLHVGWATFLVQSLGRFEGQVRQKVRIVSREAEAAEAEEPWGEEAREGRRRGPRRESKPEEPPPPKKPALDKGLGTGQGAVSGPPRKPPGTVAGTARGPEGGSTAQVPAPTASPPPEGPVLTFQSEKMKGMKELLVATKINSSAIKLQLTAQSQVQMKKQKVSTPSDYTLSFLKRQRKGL

Menin (Homo sapiens) [3] = target: T1, Menin (Homo sapiens); test: Binding affinity to recombinant human menin protein assessed as covalent complex formation incubated for 30 mins by LC/MS analysis; parameters: concentration or dose not given beside the values
[4] = Clearance in C57BL/6 mouse at 1 mg/kg, iv; format: ADME, organism-based; conditions: in vivo
Summary of the method: (§1)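 Female C57BL/6 mice, single IV dose of 1 mg/kg given as a solution in 10% NMP, 10% Solutol HS15 and 80% saline. Parameters come from the plasma concentration–time profile.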

[5] = AUC (0 to infinity) in C57BL/6 mouse at 1 mg/kg, iv; format: ADME, organism-based; parameters: time infinity, route intravenous, dose 1 mg/kg; conditions: in vivo; summary of the method: as §1
[6] = Tmax in C57BL/6 mouse at 5 mg/kg, po; format: ADME, organism-based; conditions: in vivo
Summary of the method: (§2)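 Female C57BL/6 mice, single oral dose of 5 mg/kg in 0.5% methyl cellulose + 0.2% Tween 80 (w/w). Bioavailability is calculated against the 1 mg/kg IV arm.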

[7] = Cmax in C57BL/6 mouse at 5 mg/kg, po; format: ADME, organism-based; parameters: route oral, dose 5 mg/kg; conditions: in vivo; summary of the method: as §2
[8] = Anti-proliferative activity against human OCI-AML-4 cells harboring MLL-ENL fusion protein assessed as cell growth inhibition measured after 4 days by Cell Titre Glo Luminescent Cell viability assay; format: functional, cell-based; conditions: OCI-AML-4, 96 h
Summary of the method: (§3)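 Leukemia lines plated in triplicate in RPMI 1640 at 37 °C, 5% CO2. 9-point dose response from 10 μM top concentration with 1:3 serial dilutions, 0.1% DMSO final; DMSO vehicle control column. Cellular ATP read by CellTiter-Glo at day 0 and after 4 days. Averages from three independent experiments.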

SEM cells = test: Anti-proliferative activity against human SEM cells harboring MLL/AF4 fusion protein assessed as cell growth inhibition measured after 4 days by Cell Titre Glo Luminescent Cell viability assay; format: functional, cell-based; conditions: 96 h; summary of the method: as §3
[9] = GSH reactivity in pH 7.4 assessed as conjugation half life at pH 7.4; format: physicochemical
MV4-11 [10] = test: Suppression of HOXA9 gene expression in human MV4-11 cells at 10 nM measured after 24 hrs by qRT-PCR analysis; format: functional, cell-based
[11] = Protein binding in human plasma at 1 uM incubated for 5 hrs by liquid chromatography-tandem mass spectrometry; format: ADME, cell-free
Summary of the method: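 Equilibrium dialysis: plasma spiked at 1 μM against dialysis buffer, shaken 5 h at 37 °C, with warfarin and quinidine (1 μM) as controls. Samples matrix-matched, quenched with acetonitrile containing imipramine internal standard, and analysed by LC-MS/MS. Percent bound computed from peak area ratios.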

[12] = Toxicity in SCID mouse xenografted with human MV4-11 cells assessed as change weight loss at 300 mg/kg, po qd administered daily for 15 days; format: organism-based; conditions: in vivo, 360 h, time 15 day
Summary of the method: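 Female C.B-17 SCID mice, 5–6 weeks old, implanted subcutaneously in the right flank with 5×10^6 MV4;11 cells in 1:1 Matrigel. Randomized at about 200 mm3. Dosed 300 mg/kg by oral gavage once daily for 15 days in 0.5% MC (400 cP) + 0.2% Tween 80 at 10 mL/kg. Body weight measured daily; caliper volume (0.5×W×W×L) three times weekly.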

MV4-11 [13] = test: Anti-tumor activity against luciferase-tagged human MV4-11 cells xenografted in NCG mouse assessed as decreased intensity of whole body bioluminescence signal at 150 mg/kg, po administered daily for 4 days measured after 48 hrs by bioluminescence analysis; format: functional, organism-based; conditions: time 4.0 day
Summary of the method: (§4)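 Female NCG mice, 5–6 weeks old, given 5×10^6 luciferase-tagged MV4;11 cells IV via tail vein. Randomized at log-phase disease (day 27). Dosed 150 mg/kg oral gavage daily for 4 days in MC/Tween 80 vehicle. Read-outs 48 h after the last dose, five mice per group, mean ± SEM: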

[14] = Toxicity in NCG mouse xenografted with luciferase-tagged MV4-11 cells assessed as change in body weight at 150 mg/kg, po administered daily for 4 days measured after 48 hrs; format: organism-based; conditions: in vivo, 96 h, time 4 day; summary of the method: as §4

## C=CC(=O)N1C[C@@H]2C[C@H]1CN2S(=O)(=O)c1ccc(N2CC(CN3CCC([C@@](CN4CCC4)(c4cccc(F)c4)[C@H]4CCC[C@@H]4NC(=O)OC)CC3)(OC)C2)cc1
MV4-11 [1]
  IC50: 10.3 nM
Menin (Homo sapiens) [2]
  Activity: 27%
Menin (Homo sapiens) [3]
  Activity: 59%
[4]
  clearance: 0.945 mL/min/kg
[5]
  AUC(0-inf): 17600 ng·h/mL
[6]
  Tmax: 2 h
[7]
  Cmax: 4150 ng/mL
[8]
  IC50: 3 nM
SEM cells
  IC50: 51 nM
[9]
  t1/2: 1.48 h
MV4-11 [10]
  inhibition: Active
[11]
  PPB: 90.7%
[12]
  Activity: Non-Toxic
MV4-11 [13]
  Activity: Active
[14]
  Activity: Non-Toxic
